What all share (assay type): functional, organism-based
Test [1] concerns Plasmodium falciparum. Kind of test: Antimalarial activity against chloroquine-resistant Plasmodium falciparum Bre1 by hypoxanthine uptake. In outline: (§1)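 Synchronous parasites diluted in A-positive human erythrocytes with RPMI 1640 + 10% human serum, 25 mM HEPES, 25 mM NaHCO₃, to 0.2 parasitemia and 1.5 hematocrit. Added to wells predosed with drug, 0.06 to 200 µM in triplicate. 1 µCi [³H]hypoxanthine per well, 42 h at 37 °C. Incorporated radioactivity counted by scintillation. IC50 from non-linear regression of log-dose/response versus drug-free controls.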

The subject of test [2] is Plasmodium falciparum. In words: Antimalarial activity against chloroquine-resistant Plasmodium falciparum FCR3 by hypoxanthine uptake. In short, it runs like this: as §1
Test [3] has as its system Plasmodium falciparum. Kind of test: Antimalarial activity against chloroquine-resistant Plasmodium falciparum W2 by hypoxanthine uptake. In outline:
as §1

In test [4] the test system is Plasmodium falciparum. In words: Antimalarial activity against chloroquine-sensitive Plasmodium falciparum 3D7 by hypoxanthine uptake. In outline:
as §1

As to `COc1ccc2nc3cc(Cl)ccc3c(NCCCCCCN)c2c1`, the IC50 (commonly the point on the concentration scale where inhibition reaches its midpoint) in the test with Plasmodium falciparum [1] amounted to 170 nM; in the test with Plasmodium falciparum [2], 200 nM; in the test on Plasmodium falciparum [3] it was 180 nM; in the test on Plasmodium falciparum [4], 130 nM.
With `COc1ccc2nc3cc(Cl)ccc3c(NCCCCCCNC(=O)CCCNC(=O)CN)c2c1`, the IC50 stood at 620 nM in the test with Plasmodium falciparum [1], 810 nM in the test on Plasmodium falciparum [2], 830 nM with Plasmodium falciparum [3] and 890 nM with Plasmodium falciparum [4].
On to `COc1ccc2nc3cc(Cl)ccc3c(NCCCCCCNC(=O)CCN)c2c1`, for which the concentration for half-maximal inhibition (IC50) with Plasmodium falciparum [1] amounted to 1260 nM; in the test with Plasmodium falciparum [2], 1250 nM; with Plasmodium falciparum [3] it was 1250 nM; in the test on Plasmodium falciparum [4] it was 910 nM.
Consider `N=C(N)NCCCC(N)C(=O)NCC(=O)NCCCCCCNC(=O)c1c2ccccc2nc2ccccc12` (configuration not stated), for which the IC50 in the test with Plasmodium falciparum [1] was determined as 47600 nM; with Plasmodium falciparum [2], 42500 nM; with Plasmodium falciparum [3], 43600 nM; in the test with Plasmodium falciparum [4], 42000 nM.
On to `COc1ccc2nc3cc(Cl)ccc3c(NCCCCCCNC(=O)CCCNC(=O)CNC(=O)C(N)CCCNC(=N)N)c2c1` (configuration not stated), for which the IC50 stood at 500 nM in the test with Plasmodium falciparum [1], 670 nM in the test with Plasmodium falciparum [2], 820 nM in the test on Plasmodium falciparum [3] and 840 nM with Plasmodium falciparum [4].
In the case of `COc1ccc2nc3cc(Cl)ccc3c(NCCCCCCNC(=O)CCNC(=O)CCNC(=O)C(N)CCCNC(=N)N)c2c1` (configuration not stated), the IC50 in the test with Plasmodium falciparum [1] was found to be 860 nM; with Plasmodium falciparum [2] it was 860 nM; in the test with Plasmodium falciparum [3] it was 940 nM; in the test on Plasmodium falciparum [4] it was 3320 nM.
With `N=C(N)NCCCC(N)C(=O)NCC(=O)NCCCCCCCC(=O)Nc1c2ccccc2nc2ccccc12` (configuration not stated), the 50% inhibitory concentration (IC50) in the test on Plasmodium falciparum [1] came to 28700 nM; in the test with Plasmodium falciparum [2], 27200 nM; in the test with Plasmodium falciparum [3] it was 30500 nM; in the test on Plasmodium falciparum [4] it was 27100 nM.
As for `COc1ccc2nc3cc(Cl)ccc3c(NCCCCCCNC(=O)CCCN)c2c1`, the IC50 in the test on Plasmodium falciparum [1] was 180 nM; with Plasmodium falciparum [2] it was 540 nM; in the test with Plasmodium falciparum [3], 570 nM; in the test with Plasmodium falciparum [4], 190 nM.
